Molecules are shown by their SMILES.

The subject of assay [1] is Rattus norvegicus. Description: Plasma ANF Concentration in the Conscious Rat at a dose of 11.7(po)mg/kg at 1 h. The assay is classed as functional. In a few lines: (§1)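 Male Sprague-Dawley rats (275-390 g) received femoral artery and vein catheters under ketamine (150 mg/kg)/acepromazine and recovered for 24 h, tethered, before study conscious. ratANF(99-126) was infused at 450 ng/kg/min iv for 5 h. Baseline blood was drawn at 60 min into the infusion, then compound was given po.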

Assay [2] has as its system Rattus norvegicus. Description: Plasma ANF Concentration in the Conscious Rat at a dose of 11.7(po)mg/kg at 0.5 h. It is filed as functional. In a few lines:
as §1

The test system of assay [3] is Rattus norvegicus. Kind of assay: Plasma ANF Concentration in the Conscious Rat at a dose of 11.7(po)mg/kg at 2 h. It is filed as functional. The method, boiled down:
as §1

The target of assay [4] is T1, Angiotensin-converting enzyme (Rattus norvegicus) (UniProt P47820).
T1 sequence (whole entry): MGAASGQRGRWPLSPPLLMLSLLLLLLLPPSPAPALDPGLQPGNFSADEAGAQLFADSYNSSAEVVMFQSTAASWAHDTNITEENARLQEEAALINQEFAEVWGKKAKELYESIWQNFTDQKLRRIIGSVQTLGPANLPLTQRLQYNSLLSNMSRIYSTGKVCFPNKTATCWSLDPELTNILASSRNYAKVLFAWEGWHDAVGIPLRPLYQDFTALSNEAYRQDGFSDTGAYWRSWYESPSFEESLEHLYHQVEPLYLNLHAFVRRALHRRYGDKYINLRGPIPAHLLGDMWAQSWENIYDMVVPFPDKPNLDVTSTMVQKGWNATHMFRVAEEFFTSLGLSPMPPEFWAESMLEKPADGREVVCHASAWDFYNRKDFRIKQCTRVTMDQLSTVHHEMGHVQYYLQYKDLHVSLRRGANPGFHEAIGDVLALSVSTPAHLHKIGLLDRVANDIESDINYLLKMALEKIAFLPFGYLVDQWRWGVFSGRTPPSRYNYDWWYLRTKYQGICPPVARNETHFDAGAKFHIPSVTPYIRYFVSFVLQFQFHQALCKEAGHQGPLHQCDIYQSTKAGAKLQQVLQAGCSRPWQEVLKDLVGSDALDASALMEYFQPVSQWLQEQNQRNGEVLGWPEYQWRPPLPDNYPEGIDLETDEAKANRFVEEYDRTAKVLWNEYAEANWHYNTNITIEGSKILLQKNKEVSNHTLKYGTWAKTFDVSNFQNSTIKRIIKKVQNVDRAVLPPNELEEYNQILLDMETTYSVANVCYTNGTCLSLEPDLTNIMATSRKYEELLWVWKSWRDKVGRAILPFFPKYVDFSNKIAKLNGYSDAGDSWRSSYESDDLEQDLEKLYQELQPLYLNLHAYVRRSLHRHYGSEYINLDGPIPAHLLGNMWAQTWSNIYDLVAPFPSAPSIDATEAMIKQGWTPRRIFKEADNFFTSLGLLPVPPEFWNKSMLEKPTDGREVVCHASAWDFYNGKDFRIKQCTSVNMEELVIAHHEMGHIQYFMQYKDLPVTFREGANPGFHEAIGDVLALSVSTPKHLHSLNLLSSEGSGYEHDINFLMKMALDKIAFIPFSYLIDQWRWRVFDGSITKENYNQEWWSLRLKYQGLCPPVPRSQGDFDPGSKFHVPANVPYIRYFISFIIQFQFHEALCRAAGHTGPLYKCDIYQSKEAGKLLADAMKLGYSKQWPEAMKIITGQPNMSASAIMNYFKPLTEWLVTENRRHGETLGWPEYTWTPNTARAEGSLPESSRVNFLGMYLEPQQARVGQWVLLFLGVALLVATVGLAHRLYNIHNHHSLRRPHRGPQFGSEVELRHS
Kind of assay: Compound was tested for plasma inhibition of Angiotensin I converting enzyme activity in the conscious rat. Expressed as Inhibition of AI pressor response at 1 hr at a dose of 11.7 mg/kg po. It is filed as organism-based. Also on record: dose 11.7 mg/kg. In a few lines: (§2)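 Male conscious normotensive Sprague-Dawley rats (275-390 g), given femoral arterial and venous catheters under methohexital sodium (75 mg/kg ip) anesthesia. Next day, pressor responses to three angiotensin-I challenges (300 ng/kg iv) recorded by direct arterial pressure. Compound then dosed orally, and AI challenge repeated at set times. Each post-dose response compared with the mean of the three baseline responses, giving % inhibition.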

Assay [5] addresses T1, Angiotensin-converting enzyme (Rattus norvegicus). Kind of assay: Compound was tested for plasma inhibition of Angiotensin I converting enzyme activity in the conscious rat. Expressed as Inhibition of AI pressor response at 2 hr at a dose of 11.7 mg/kg po. Set-up: dose 11.7 mg/kg. The assay is classed as organism-based. The method, boiled down:
as §2

For assay [6] the target is unchanged. Description: Compound was tested for plasma inhibition of Angiotensin I converting enzyme activity in the conscious rat. Expressed as Inhibition of AI pressor response at 4 hr at a dose of 11.7 mg/kg po. The assay is classed as organism-based. Set-up: dose 11.7 mg/kg. In a few lines: as §2
The subject of assay [7] is Rattus norvegicus. Description: Plasma ANF Concentration in the Conscious Rat at a dose of 11.7(po)mg/kg at 4 h. The assay is classed as functional. In a few lines:
as §1

Assay [8] concerns the target T1, Angiotensin-converting enzyme (Rattus norvegicus). Description: Compound was tested for plasma inhibition of Angiotensin I converting enzyme activity in the conscious rat. Expressed as Inhibition of AI pressor response at 6 hr at a dose of 11.7 mg/kg po. It is filed as organism-based. Set-up: dose 11.7 mg/kg. In a few lines:
(§3)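 Male conscious normotensive Sprague-Dawley rats (275-390 g), prepared under methohexital sodium (75 mg/kg ip) with femoral arterial and venous catheters. The next day, pressor responses to three angiotensin-I challenges (300 ng/kg iv) were recorded. Compound was then given orally and angiotensin-I challenges were repeated at set times. Percent inhibition is relative to the mean of the three baseline responses.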

Assay [9] has the same target. Description: Compound was tested for plasma inhibition of Angiotensin I converting enzyme activity in the conscious rat. Expressed as Inhibition of AI pressor response at 2 hr at a dose of 14.5 mg/kg po. It is filed as organism-based. Set-up: dose 14.5 mg/kg. The method, boiled down: as §2
For assay [10] the target is unchanged. Kind of assay: Compound was tested for plasma inhibition of Angiotensin I converting enzyme activity in the conscious rat. Expressed as Inhibition of AI pressor response at 6 hr at a dose of 14.5 mg/kg po. The assay is classed as organism-based. Also on record: dose 14.5 mg/kg. The method, boiled down: as §3
The target is the same in assay [11]. Description: Compound was tested for plasma inhibition of Angiotensin I converting enzyme activity in the conscious rat. Expressed as Inhibition of AI pressor response at 4 hr at a dose of 14.5 mg/kg po. It is filed as organism-based. Set-up: dose 14.5 mg/kg. In a few lines: as §3
For assay [12] the target is unchanged. Description: Compound was tested for plasma inhibition of Angiotensin I converting enzyme activity in the conscious rat. Expressed as Inhibition of AI pressor response at 1 hr at a dose of 14.5 mg/kg po. The assay is classed as organism-based. Also on record: dose 14.5 mg/kg. In a few lines: as §2
For assay [13] the target is unchanged. Kind of assay: Compound was tested for plasma inhibition of Angiotensin I converting enzyme activity in the conscious rat. Expressed as Inhibition of AI pressor response at 1 hr at a dose of 12.1 mg/kg po. The assay is classed as organism-based. Also on record: dose 12.1 mg/kg. The method, boiled down: as §2
The target is the same in assay [14]. Description: Compound was tested for plasma inhibition of Angiotensin I converting enzyme activity in the conscious rat. Expressed as Inhibition of AI pressor response at 2 hr at a dose of 12.1 mg/kg po. The assay is classed as organism-based. Also on record: dose 12.1 mg/kg. In a few lines: as §2
For assay [15] the target is unchanged. Description: Compound was tested for plasma inhibition of Angiotensin I converting enzyme activity in the conscious rat. Expressed as Inhibition of AI pressor response at 4 hr at a dose of 12.1 mg/kg po. It is filed as organism-based. Also on record: dose 12.1 mg/kg. The method, boiled down: as §2
Assay [16] shares this target. Description: Compound was tested for plasma inhibition of Angiotensin I converting enzyme activity in the conscious rat. Expressed as Inhibition of AI pressor response at 6 hr at a dose of 12.1 mg/kg po. It is filed as organism-based. Also on record: dose 12.1 mg/kg. The method, boiled down: as §3
The target is the same in assay [17]. Description: Compound was tested for plasma inhibition of Angiotensin I converting enzyme activity in the conscious rat. Expressed as Inhibition of AI pressor response at 2 hr at a dose of 13.7 mg/kg po. It is filed as organism-based. Set-up: dose 13.7 mg/kg. In a few lines:
as §2

For assay [18] the target is unchanged. Kind of assay: Compound was tested for plasma inhibition of Angiotensin I converting enzyme activity in the conscious rat. Expressed as Inhibition of AI pressor response at 1 hr at a dose of 13.7 mg/kg po. It is filed as organism-based. Set-up: dose 13.7 mg/kg. In a few lines:
as §2

For assay [19] the target is unchanged. Kind of assay: Compound was tested for plasma inhibition of Angiotensin I converting enzyme activity in the conscious rat. Expressed as Inhibition of AI pressor response at 4 hr at a dose of 13.7 mg/kg po. It is filed as organism-based. Also on record: dose 13.7 mg/kg. In a few lines:
as §3

For assay [20] the target is unchanged. Description: Compound was tested for plasma inhibition of Angiotensin I converting enzyme activity in the conscious rat. Expressed as Inhibition of AI pressor response at 6 hr at a dose of 13.7 mg/kg po. The assay is classed as organism-based. Set-up: dose 13.7 mg/kg. The method, boiled down: as §3
The target is the same in assay [21]. Description: Compound was tested for plasma inhibition of Angiotensin I converting enzyme activity in the conscious rat. Expressed as Inhibition of AI pressor response at 6 hr at a dose of 12.4 mg/kg po. Also on record: dose 12.4 mg/kg. It is filed as organism-based. In a few lines:
as §3

The target is the same in assay [22]. Kind of assay: Compound was tested for plasma inhibition of Angiotensin I converting enzyme activity in the conscious rat. Expressed as Inhibition of AI pressor response at 2 hr at a dose of 12.4 mg/kg po. The assay is classed as organism-based. Set-up: dose 12.4 mg/kg. The method, boiled down: as §2
Assay [23] has the same target. Kind of assay: Compound was tested for plasma inhibition of Angiotensin I converting enzyme activity in the conscious rat. Expressed as Inhibition of AI pressor response at 4 hr at a dose of 12.4 mg/kg po. The assay is classed as organism-based. Also on record: dose 12.4 mg/kg. The method, boiled down: as §2
The target is the same in assay [24]. Kind of assay: Compound was tested for plasma inhibition of Angiotensin I converting enzyme activity in the conscious rat. Expressed as Inhibition of AI pressor response at 1 hr at a dose of 12.4 mg/kg po. Set-up: dose 12.4 mg/kg. The assay is classed as organism-based. In a few lines: as §2

In the case of `CCOC(=O)[C@H](Cc1ccc(OC)cc1)NC(=O)C1(NC(=O)[C@H](SC(C)=O)C(C)C)CCCC1`, the Control in the assay on Rattus norvegicus [1] was determined as 346%; in the assay with Rattus norvegicus [2], 275%; with Rattus norvegicus [3], 250%; in the assay on Rattus norvegicus [7], 251%. In addition, the inhibition in assay [4] was found to be 73%; in assay [5], 81%; in assay [6], 79%; in [8], 77%.
`CCCCOC(=O)[C@H](Cc1ccc(O)cc1)NC(=O)C1(NC(=O)[C@H](SC(=O)CN2CCOCC2)C(C)C)CCCC1`: the inhibition in assay [9] amounted to 53%; in assay [10] it was 12%; in assay [11], 34%; in [12], 57%.
Take `CC(=O)S[C@@H](C(=O)NC1(C(=O)N[C@@H](Cc2ccc(O)cc2)C(=O)OC(C)C)CCCC1)C(C)C`: the inhibition came out at 67% in assay [13], 85% in assay [14], 81% in [15] and 78% in assay [16].
With `CCCCOC(=O)[C@H](Cc1ccc(O)cc1)NC(=O)C1(NC(=O)[C@H](SC(=O)C2CCCC2)C(C)C)CCCC1`, the inhibition worked out at 49% in assay [17], 57% in assay [18], 38% in [19] and 27% in assay [20].
On to `CC(=O)S[C@@H](C(=O)NC1(C(=O)N[C@@H](Cc2ccc(O)cc2)C(=O)OCC(C)C)CCCC1)C(C)C`, for which the inhibition was determined as 20% in [21], 77% in assay [22], 69% in [23] and 76% in assay [24].

In general, inhibition refers to the drop in the measured response relative to a control, in per cent. The low end stands for a response near the control, the high end for a response far below the control.

Values taken from ChEMBL document CHEMBL1129264, “Mercaptoacyl dipeptides as orally active dual inhibitors of angiotensin-converting enzyme and neutral endopeptidase” (1996).
